Test results reported in article PMC8178204 (Cancer research, 2021).

Columns and labels:
[1] = tested on: SW480 colon adenocarcinoma xenografts; experiment: SW480 xenograft in nude mice; conditions: for reduction of tumor growth: 20 mg/kg WX8 and/or 12.5 mg/kg SB202190, day 22; for Ki-67 positive tumor cells: tumor sections
[2] = tested on: HCT116 and A375 (sensitive), WI38 and Hs27 (resistant) cell lines; experiment: Cell survival, sensitive versus resistant cell lines; type: cell-based, human
[3] = tested on: 8 normal fibroblast cell lines; experiment: Cell survival after 3 days, viable cell count with FACS; type: cell-based, human; conditions: read-out: median IC50 (concentration that cause 50% reduction in cell survival), 3 days of treatment
12 cancer lines = experiment: as above; type: cell-based, human; conditions: read-out: median IC50 (concentration that cause 50% reduction in cell survival), 3 days of treatment
SW480 cells = experiment: Cell survival, dead cells and proliferation of SW480 cells; type: cell-based, human; conditions: SW480, 0.125 μM WX8 and/or 5 μM SB202190
MCF10A cells = experiment: Cell survival of MCF10A cells after p38MAPK siRNA depletion; type: cell-based, human; conditions: 0.5 μM WX8, 3 days
LC3, p62 = type: cell-based, human; conditions: 0.5 μM WX8, all four cell lines
LC3, p62, LAMP2 = experiment: Immunoblot time course of autophagy-degraded proteins in SW480 cells; type: cell-based, human; conditions: for p62 accumulation, p38MAPK inhibitor alone: SW480, 1 or 3 days
Cathepsin D = Cathepsin D maturation in SW480 cells; type: cell-based, human; conditions: SW480, 0.125 μM WX8 with or without 5 μM SB202190
Summary of the method: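 SW480 cells were cultured for the indicated times with 0.125 μM WX8, 5 μM SB202190, or both, each diluted 1:1,000 from DMSO stocks, with DMSO as vehicle. Cells were trypsinized and pooled with unattached cells, then lysed in SDS sample buffer. Precursor and mature Cathepsin D were immunoblotted (nitrocellulose, peroxidase secondary, chemiluminescence) and quantified by densitometry of low-exposure images.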

[4] = 20 mg/kg WX8 and/or 12.5 mg/kg SB202190
[5] = SW480, 0.125 μM WX8 and/or 5 μM SB202190

| Compound | reduction of tumor growth ([1]; daily intraperitoneal) [%] | Ki-67 positive tumor cells [1, 4] | difference in sensitivity to WX8 between sensitive and resistant cell lines [2] | IC50 [3] [nM] | IC50 (12 cancer lines) [nM] | effect on proliferation (cell divisions per day) over time (SW480 cells) | reduction of cell survival (MCF10A cells; control siRNA-transfected cells) [%] | reduction of cell survival (MCF10A cells; highest levels of p38MAPK depletion) [%] | Total LC3 and the LC3-II/I ratio (LC3, p62) | p62 level (LC3, p62) | LAMP2 level increase (LC3, p62, LAMP2; [5]) | p62 level increase (LC3, p62, LAMP2; [5]) | time course of LC3 and p62 protein levels (LC3, p62, LAMP2; [5]) | total LC3 protein accumulation above initial levels (LC3, p62, LAMP2; [5]) [fold] | day at which active Cathepsin D reappeared (Cathepsin D) [days] | adverse effects (mouse behavior, body weight) ([1]; daily intraperitoneal, 20 mg/kg WX8 and/or 12.5 mg/kg SB202190) | p62 accumulation, p38MAPK inhibitor alone (LC3, p62, LAMP2) |
| --- | --- | --- | --- | --- | --- | --- | --- | --- | --- | --- | --- | --- | --- | --- | --- | --- | --- |
| C(=N\Nc1nc(Nc2ccccc2)nc(N2CCOCC2)n1)/c1c[nH]c2ccccc12 [WX8] | 22 | about 75% | approximately 16 fold | 2700 | 200 | reduced proliferation for up to two days | 20 | 65 | increased | p62 accumulation | about 3 fold | about 3 fold | peaked on day 2 | 5 | 3 | – | – |
| Oc1ccc(-c2nc(-c3ccncc3)c(-c3ccc(F)cc3)[nH]2)cc1 [SB202190] | 28 | about 75% | – | – | – | reduced proliferation for up to two days | – | – | – | – | about 3 fold | about 3 fold | – | 2 | – | No adverse effects were apparent | caused accumulation of p62 |
| CC(C)(C)Cn1c(N)nc2ccc(-c3[nH]c(C(C)(C)C)nc3-c3ccc(F)cc3)nc21 [LY2228820] | – | – | – | – | – | – | – | – | – | – | – | – | – | – | – | – | caused accumulation of p62 |
